This is one part of a sample in which hits are shown more often than they occur.
Lmaj promast: Leishmania major promastigote growth inhibition, primary screen. hit rate 9% among 200,000. inhibition, % at 10 µM. Leishmania major promastigotes, resazurin fluorescence viability; in the data active = inhibition above about 50%;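 note: promastigotes grown with compound for 44 hours at 28 °C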
HSF-1 act: HSF-1 activators, primary screen, NIH3T3-HGL cells, MG132 stress, luminescence, single point; hit rate 1.7% among 300,000; NIH3T3-HGL HSF-1 luciferase reporter, 8 h; 100% = twice DMSO control signal; activation, % at 9 µM;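 active = mean replicate activation of at least 50% with a set share of replicates each reaching 50%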
Hsp70 act: Hsp70 transcriptional activators, primary screen, cell-based, HeLa, Hsp70 promoter luciferase, luminescence, 10 µM. HeLa Hsp70 promoter luciferase reporter; scaled: vehicle 0, proteasome-inhibitor control 100%. activation, % at 10 µM. hit rate 0.04% among 200,000;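 active = activation above the mean across all tested compounds plus 3 SD, cutoff set per campaign, cut at about 5.5% in these data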
T cruzi inh: inhibitors of intracellular T. cruzi growth, primary screen, luminescence, NIH3T3 host cells. T. cruzi beta-gal in NIH3T3, 90 h. inhibition, % (no concentration beside the values). hit rate 1.4% among 300,000. AID 1885, 2009;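 active = mean inhibition across valid replicates above about 55%, limit read from the data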;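 note: signal also drops with host cell toxicity which is not excluded here; higher percent means less beta-gal luminescence so fewer parasites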
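Material: NIH/3T3 host cells with β-galactosidase reporter T. cruzi; Input: 5,000 host fibroblasts per well; Medium: DMEM, 2% fetal bovine serum; Compound: 50 nL DMSO compound solution per well; Schedule: 3 h host attachment, then at least 90 h co-culture; Detection: luminescent β-galactosidase signal after 60 min lysis.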
HSF1 inh: HSF1 inhibitors in luciferase reporter cells, primary screen, cell-based, NIH3T3, luminescence. NIH3T3-HGL HSE-luciferase, MG132-induced, luminescence 8 h; active compounds read low. activity change, negative = inhibition, % at 7.5 µM (by protocol). hit rate 0.77% among 300,000. AID 2098, 2009;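 active = more than half of replicate wells show activity change below -50%, luminescence cut by over half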;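 note: luciferase reports HSF-1 transcriptional activity via heat shock element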
Each line names hits and unclear results; the compound was inactive in the other large screens.

COc1cccc(-c2nc(-c3ccccc3)c(-c3ccccc3)[nH]2)c1OCC(=O)O	none (no result: Lmaj promast, Hsp70 act)
O=C(Cn1cc([N+](=O)[O-])cn1)N1CCN(Cc2ccc3c(c2)OCO3)CC1	none (no result: Lmaj promast, Hsp70 act)
COc1cccc(NC(=O)Cc2cn(C)c3ccccc23)c1	none
C=CCOC(=O)C1=C(C)NC(C)=C(C(=O)OCC=C)C1/C=C/c1ccccc1	Lmaj promast 100
C=CCn1c(=NC(=O)c2ccc(S(=O)(=O)N3CCCc4ccccc43)cc2)sc2cc(S(N)(=O)=O)ccc21	Lmaj promast 100
O=C(Nc1ccc2nc3n(c(=O)c2c1)CCCC3)c1cc([N+](=O)[O-])ccc1F	Lmaj promast 100.3
Cc1cccc(OCCn2ccnc2)c1	none (no result: Lmaj promast, Hsp70 act)
COCCn1c(SC(C)C(=O)NCC2CCCO2)nc2scc(-c3ccc(F)cc3)c2c1=O (stereo not given)	none (no result: Lmaj promast, Hsp70 act)
O=C1Nc2ccc(Br)cc2C1(O)c1ccc(F)cc1 (stereo not given)	none (no result: Lmaj promast, Hsp70 act)
COC(=O)CCCn1c(C)cc(C(=O)CCl)c1C	Lmaj promast 100
O=C(c1ccccn1)N1N=C2/C(=C/c3ccccc3)CCCC2C1c1ccccc1 (stereo not given)	Lmaj promast 93.9
CCOc1ccc2[nH]c(=O)c(CN(Cc3cccs3)C(CC)c3nnnn3C(C)(C)CC)cc2c1 (stereo not given)	Lmaj promast 75
COc1ccc(C(CC(=O)O)c2ccc3c(c2)OCO3)cc1 (stereo not given)	none (no result: Lmaj promast, Hsp70 act)
COc1ccc(Br)cc1CNC(=O)Nc1cccs1	Lmaj promast 54, HSF-1 act inconclusive
COC(=O)c1ccc(CSc2nc3ccccc3c(=O)n2C)o1	none (no result: Lmaj promast, Hsp70 act)
O=C1c2ccccc2C(O)(c2ccccc2)N1c1ccncc1 (stereo not given)	none (no result: Lmaj promast, Hsp70 act)
C(/CCc1ccccc1)=N\Nc1nc2ccccc2[nH]1	Lmaj promast 67
CN(Cc1cnccn1)Cc1ccccc1OCC(O)CN1CCc2ccccc2C1 (stereo not given)	none
O=S(=O)(Nc1ccncc1)c1cc(Cl)ccc1Cl	none (no result: Lmaj promast, Hsp70 act)
Cc1ccc(-c2nc(-c3cccnc3)no2)c(C)c1	HSF-1 act 57.5
COc1ccccc1NC(=O)Cn1nnc(C(=O)NCCc2ccccc2)c1N	none
CCCCC(=O)N(Cc1nc2sc(C)c(C)c2c(=O)[nH]1)C1CCCC1	none
CC(OC(=O)CC1CCCC1)C(=O)Nc1ccc(Cl)cn1 (stereo not given)	none (no result: Lmaj promast, Hsp70 act)
COC1CCCN(Cc2cn(C)nc2-c2ccc(Oc3ccccc3)cc2)C1 (stereo not given)	Lmaj promast 72.9
O=C(CCl)N(CCc1ccccc1)CCc1ccccc1	T cruzi inh 56 (no result: Lmaj promast, Hsp70 act)
O=S(=O)(NC1CC1)c1ccc(S(=O)(=O)N2CCCc3ccccc32)cc1	Lmaj promast 94.7
CN(c1ccccc1)S(=O)(=O)c1cccc(C(=O)Nc2nccs2)c1	none
Cc1cc(NC(=O)c2ccc3c(c2)OCO3)ccc1NC(=O)c1ccco1	none
O=C1c2cccc3c([N+](=O)[O-])ccc(c23)C(=O)N1c1nccs1	Lmaj promast 64
C=CCOc1ccccc1CN1CCC(n2nccc2NC(=O)c2ccccc2)CC1	none (no result: Lmaj promast, Hsp70 act)
COc1ccc(OCC(=O)N2CCN(c3cccc(Cl)c3)CC2)cc1	none
COc1ccc(C2=C(Nc3ccc(F)cc3)c3ccccc3C2=O)cc1	none (no result: T cruzi inh)
CC(C)CCSc1nc2ccccc2[nH]1	HSF-1 act 65
Cc1cc2ncn(/N=C/c3ccc([N+](=O)[O-])s3)c2cc1C	Lmaj promast 100.4
Cc1ccc(NC(=O)CN2C(=O)S/C(=C/c3ccncc3)C2=O)cc1	none (no result: Lmaj promast, Hsp70 act)
CC(Nc1ccccc1)c1cc(Cl)ccc1O (stereo not given)	Lmaj promast 96 (no result: HSF-1 act, T cruzi inh, HSF1 inh)
COc1cc(/C=C/C(=O)NC(C)C2CC3CCC2C3)cc(OC)c1OC (stereo not given)	HSF1 inh -88 (no result: Lmaj promast, Hsp70 act)
CC(O)CNCc1ccc(-c2ccccc2)cc1 (stereo not given)	Lmaj promast 89.1
OCCN1CCN(CCCc2c3c(cc4c2CCC4)CCC3)CC1	Lmaj promast 86.2
O=C(NCC(c1cccnc1)N1CCN(c2ccc(F)cc2)CC1)c1ccccc1 (stereo not given)	Lmaj promast 89
CC(=O)Nc1ccc(S(=O)(=O)NCCCN2CCN(Cc3ccccc3)CC2)cc1Cl	none (no result: Lmaj promast, Hsp70 act, T cruzi inh)
CC(=O)Nc1nnc(Cc2c[nH]c3ccccc23)s1	none
COC(C/C=C\C(=O)[C@@H](C)OCc1ccccc1)OC	none (no result: Lmaj promast, Hsp70 act)
CCN(CC(=O)Nc1c(C(=O)OC)[nH]c2ccccc12)c1ccc2c(c1)OCO2	none
CN1CCN(c2ccc(Cl)cc2NC(=O)c2ccc(S(=O)(=O)N3CCCCCC3)cc2)CC1	Lmaj promast 88
CCCCn1c(N)c(N(CCOC)C(=O)c2c(C)noc2C)c(=O)[nH]c1=O	none (no result: Lmaj promast, Hsp70 act)
CN(C)c1ccc(N/C(N)=N/c2nc(C(F)(F)F)cc(C(F)(F)F)n2)cc1	none
CCCOc1ccc(OCCNC2CCCC2)cc1	Lmaj promast 94
CC(C)c1ccc(NC(=O)CSc2nc(=O)n(CCCN3CCOCC3)c3c2CCCC3)cc1	none (no result: Lmaj promast, Hsp70 act)
O=C(NC1CC1)C1CCN(C2CCN(C(=O)/C=C/c3cccc(F)c3F)CC2)CC1	Lmaj promast 82
Cc1ccc(S(=O)(=O)NCC(=O)N(CC(=O)NCC2CCCO2)Cc2ccc(Cl)cc2)cc1 (stereo not given)	HSF-1 act 52 (no result: Lmaj promast, Hsp70 act)
Cc1sc(N/N=C/c2cccs2)nc1-c1ccccc1	none
O=S1(=O)c2cccc3cccc(c23)N1Cc1nnc(-c2ccccc2Br)o1	HSF-1 act 73
Cc1ccc(N/C(N)=N/c2nc(C)cc(N3CCCCC3)n2)c(C)c1	Lmaj promast 100, T cruzi inh 69 (no result: HSF-1 act, HSF1 inh)
CC(=O)Nc1ccc(S(=O)(=O)Nc2nc3ccccc3nc2Nc2cccc(O)c2)cc1	none (no result: Lmaj promast, Hsp70 act)
Cc1sc(NC(=O)c2sc3nc4c(C)cccc4cc3c2N)c(C#N)c1C	Lmaj promast 55.7
O=C1c2cccc3c([N+](=O)[O-])ccc(c23)C(=O)N1O	HSF-1 act 52 (no result: Lmaj promast, Hsp70 act)
COCCN(C)Cc1cn(-c2ccc(F)cc2F)nc1-c1ccccc1C	none
c1ccc2oc(-c3csc(NCC4CCCO4)n3)cc2c1 (stereo not given)	HSF-1 act 52
O=C(NC1CCCCC1)C(c1cccnc1)N(C(=O)CCl)c1cccc(Cl)c1 (stereo not given)	Lmaj promast 99.8
CCCCCCCCCCOC(=O)Cn1c(COc2ccc(Cl)cc2)[n+](C)c2ccccc21	none (no result: Lmaj promast, Hsp70 act)
Cc1cc(N2CCOCC2)n2ncc(-c3ccccc3)c2n1	HSF1 inh -61
CCN(CC)S(=O)(=O)c1cccc(C(=O)Nc2cccc(C)c2)c1	Lmaj promast 62.0
CCOC(=O)c1sc(-c2ccccc2)cc1NC(=O)Nc1ccc([N+](=O)[O-])cc1	Lmaj promast 84.9
